Data on 1 compound can be found in ChEMBL document CHEMBL1165989, “Characterization of pseudacyclins A-E, a suite of cyclic peptides produced by Pseudallescheria boydii” (J Nat Prod, 2010).

Usually IC50 stands for the concentration at which inhibition is half-maximal.

The nature of experiment [1]: Cytotoxicity against resting human lymphocytes by MTT assay. The experiment is classed as cell-based. As to conditions: Lymphocyte. Background: Formazan colour is commonly taken as a measure of viable cells.
A short description of experiment [2]: Cytotoxicity against mitogen-activated human lymphocytes by MTT assay. The experiment is classed as cell-based. As to conditions: Lymphocyte.
In a further experiment the test system is Escherichia coli. Description: Antimicrobial activity against Escherichia coli. The experiment is classed as functional, organism-based.
In another experiment the test system is Enterococcus faecalis. Description: Antimicrobial activity against Enterococcus faecalis. In kind it is functional, organism-based.
The next experiment relates to Streptococcus pyogenes. Description: Antimicrobial activity against Streptococcus hemolyticus. In kind it is functional, organism-based.
Another experiment deals with Staphylococcus aureus. Description: Antimicrobial activity against Staphylococcus aureus. In kind it is functional, organism-based.
The next experiment has as its system Candida albicans. Description: Antimicrobial activity against Candida albicans. In kind it is functional, organism-based.
In the next experiment the test system is Pichia kudriavzevii. Description: Antimicrobial activity against Candida krusei. In kind it is functional, organism-based.
A short description of experiment [3]: Inhibition of NO synthase activity in mouse B10R cells assessed as LPS-induced NO production after 24 hrs. In kind it is cell-based. An outline of the steps: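 B10R macrophages stimulated with […] (0.5 µg/mL). NO-synthase activity was read as NO2- production over 24 h, and an IC50 was derived.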
Another experiment relates to Candida tropicalis. Description: Antimicrobial activity against Candida tropicalis. The experiment is classed as functional, organism-based.
Another experiment concerns Candida parapsilosis. Description: Antimicrobial activity against Candida parapsilosis. The experiment is classed as functional, organism-based.

Each structure is given as a SMILES string. Calls of active or inactive are those of the source. The calls are words filed in the database; no cut-off is given here.

Regarding `CC[C@H](C)[C@H](NC(C)=O)C(=O)N[C@H]1CCCNC(=O)[C@H]([C@@H](C)CC)NC(=O)[C@H]([C@@H](C)CC)NC(=O)[C@@H]2CCCN2C(=O)[C@@H](Cc2ccccc2)NC1=O` [PSEUDACYCLIN A], the IC50 in experiment [1] is 32 µM; in experiment [2], 12.9 µM; in experiment [3], 41.4 µM. Besides, the inhibition result in the experiment on Escherichia coli, in the experiment on Enterococcus faecalis, in the experiment on Streptococcus pyogenes, in the experiment with Staphylococcus aureus, with Candida albicans and in the experiment on Pichia kudriavzevii was “inactive” throughout. In addition, the inhibition result with Candida tropicalis and in the experiment with Candida parapsilosis was “inactive” each time.
